These results are taken from ChEMBL document CHEMBL4385593, “Design, synthesis and biological evaluation of novel benzothiadiazine derivatives as potent PI3Kδ-selective inhibitors for treating B-cell-mediated malignancies” (Eur J Med Chem, 2019).

For series [1], the target named is PI3-kinase p110-delta/p85-alpha (Homo sapiens, UniProt O00329). In words: Inhibition of His-tagged recombinant human PI3K p110delta/p85alpha using lipid substrate incubated for 2 hrs by ADP-Glo assay. The class given is protein-complex assay.
Chain of PI3-kinase p110-delta/p85-alpha (P27986 whole entry): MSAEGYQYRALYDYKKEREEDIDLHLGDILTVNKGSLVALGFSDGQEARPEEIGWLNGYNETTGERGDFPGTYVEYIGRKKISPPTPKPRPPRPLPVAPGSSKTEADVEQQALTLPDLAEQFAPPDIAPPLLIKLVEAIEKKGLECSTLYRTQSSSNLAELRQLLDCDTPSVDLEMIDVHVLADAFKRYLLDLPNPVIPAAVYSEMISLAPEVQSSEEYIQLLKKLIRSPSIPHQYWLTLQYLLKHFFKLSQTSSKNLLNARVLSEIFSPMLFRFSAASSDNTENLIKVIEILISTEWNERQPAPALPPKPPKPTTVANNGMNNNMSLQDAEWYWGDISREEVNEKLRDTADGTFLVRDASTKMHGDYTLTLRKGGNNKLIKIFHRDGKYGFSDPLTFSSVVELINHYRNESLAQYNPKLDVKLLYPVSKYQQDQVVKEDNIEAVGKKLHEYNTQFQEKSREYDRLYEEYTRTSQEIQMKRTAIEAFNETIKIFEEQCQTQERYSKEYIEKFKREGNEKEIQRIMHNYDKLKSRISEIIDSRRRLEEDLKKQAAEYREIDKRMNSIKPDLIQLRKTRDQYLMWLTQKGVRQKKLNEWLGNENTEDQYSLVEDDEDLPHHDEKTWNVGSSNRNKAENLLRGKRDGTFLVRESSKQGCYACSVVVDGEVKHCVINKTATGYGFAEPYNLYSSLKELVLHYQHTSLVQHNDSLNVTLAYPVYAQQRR
Chain of PI3-kinase p110-delta/p85-alpha (O00329 whole entry): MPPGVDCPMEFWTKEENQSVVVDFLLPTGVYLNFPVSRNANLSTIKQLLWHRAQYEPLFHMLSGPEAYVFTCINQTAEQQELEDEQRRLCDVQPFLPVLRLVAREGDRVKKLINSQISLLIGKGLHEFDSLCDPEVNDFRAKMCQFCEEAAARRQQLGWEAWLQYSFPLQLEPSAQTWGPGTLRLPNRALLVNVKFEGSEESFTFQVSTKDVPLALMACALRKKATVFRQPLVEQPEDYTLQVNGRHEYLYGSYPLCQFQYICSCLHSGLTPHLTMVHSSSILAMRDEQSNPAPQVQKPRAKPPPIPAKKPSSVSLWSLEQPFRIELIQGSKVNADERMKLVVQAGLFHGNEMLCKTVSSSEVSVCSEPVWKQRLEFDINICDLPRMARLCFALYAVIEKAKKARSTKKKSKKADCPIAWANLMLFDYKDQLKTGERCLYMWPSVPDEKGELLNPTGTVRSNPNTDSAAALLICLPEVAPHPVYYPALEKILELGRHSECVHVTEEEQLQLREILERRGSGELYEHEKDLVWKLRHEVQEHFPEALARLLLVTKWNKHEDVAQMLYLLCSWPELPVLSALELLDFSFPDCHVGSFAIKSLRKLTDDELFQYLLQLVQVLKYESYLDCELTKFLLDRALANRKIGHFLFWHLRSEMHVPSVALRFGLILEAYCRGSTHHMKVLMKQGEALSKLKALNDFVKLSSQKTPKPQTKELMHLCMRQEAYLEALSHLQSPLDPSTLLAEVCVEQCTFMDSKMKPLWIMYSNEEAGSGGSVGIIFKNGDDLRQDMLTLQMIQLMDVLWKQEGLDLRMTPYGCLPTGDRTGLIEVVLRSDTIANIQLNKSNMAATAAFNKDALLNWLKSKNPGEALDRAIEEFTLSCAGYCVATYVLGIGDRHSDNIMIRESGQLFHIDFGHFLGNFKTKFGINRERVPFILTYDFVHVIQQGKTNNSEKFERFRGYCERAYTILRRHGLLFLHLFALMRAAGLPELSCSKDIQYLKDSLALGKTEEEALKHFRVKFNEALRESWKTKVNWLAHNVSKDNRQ
The subject of series [2] is SU-DHL-6. In words: Growth inhibition of human SU-DHL6 cells incubated for 72 hrs by CellTiter-Glo assay. The class given is functional. The following applies: SU-DHL-6, 72 h. The procedure, abridged:
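SU-DHL-6 cells were seeded at 1 × 10^4 per well and exposed to compound or medium alone for 72 h. Viability was measured by CellTiter-Glo luminescence, and GI50 was derived by curve fitting.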
For orientation: Cellular ATP, detected with luciferase, serves as a proxy for viable cell number.

Series [3] is filed under the species Homo sapiens. The series is described as follows: Selectivity ratio of IC50 for His-tagged recombinant human full length PI3K p110alpha/p85alpha to IC50 for His-tagged recombinant human PI3K p110delta/p85alpha.
In series [4] the target is Phosphatidylinositol 4,5-bisphosphate 3-kinase catalytic subunit beta isoform (Homo sapiens, UniProt P42338). The series is described as follows: Inhibition of His6-tagged recombinant full length human N-terminal PI3Kbeta expressed in baculovirus infected Sf21 cells using lipid substrate incubated for 2 hrs by ADP-Glo assay. A general note: ADP-Glo turns the ADP formed in a reaction into a luminescent signal.
Chain of Phosphatidylinositol 4,5-bisphosphate 3-kinase catalytic subunit beta isoform (P42338 whole entry, canonical isoform): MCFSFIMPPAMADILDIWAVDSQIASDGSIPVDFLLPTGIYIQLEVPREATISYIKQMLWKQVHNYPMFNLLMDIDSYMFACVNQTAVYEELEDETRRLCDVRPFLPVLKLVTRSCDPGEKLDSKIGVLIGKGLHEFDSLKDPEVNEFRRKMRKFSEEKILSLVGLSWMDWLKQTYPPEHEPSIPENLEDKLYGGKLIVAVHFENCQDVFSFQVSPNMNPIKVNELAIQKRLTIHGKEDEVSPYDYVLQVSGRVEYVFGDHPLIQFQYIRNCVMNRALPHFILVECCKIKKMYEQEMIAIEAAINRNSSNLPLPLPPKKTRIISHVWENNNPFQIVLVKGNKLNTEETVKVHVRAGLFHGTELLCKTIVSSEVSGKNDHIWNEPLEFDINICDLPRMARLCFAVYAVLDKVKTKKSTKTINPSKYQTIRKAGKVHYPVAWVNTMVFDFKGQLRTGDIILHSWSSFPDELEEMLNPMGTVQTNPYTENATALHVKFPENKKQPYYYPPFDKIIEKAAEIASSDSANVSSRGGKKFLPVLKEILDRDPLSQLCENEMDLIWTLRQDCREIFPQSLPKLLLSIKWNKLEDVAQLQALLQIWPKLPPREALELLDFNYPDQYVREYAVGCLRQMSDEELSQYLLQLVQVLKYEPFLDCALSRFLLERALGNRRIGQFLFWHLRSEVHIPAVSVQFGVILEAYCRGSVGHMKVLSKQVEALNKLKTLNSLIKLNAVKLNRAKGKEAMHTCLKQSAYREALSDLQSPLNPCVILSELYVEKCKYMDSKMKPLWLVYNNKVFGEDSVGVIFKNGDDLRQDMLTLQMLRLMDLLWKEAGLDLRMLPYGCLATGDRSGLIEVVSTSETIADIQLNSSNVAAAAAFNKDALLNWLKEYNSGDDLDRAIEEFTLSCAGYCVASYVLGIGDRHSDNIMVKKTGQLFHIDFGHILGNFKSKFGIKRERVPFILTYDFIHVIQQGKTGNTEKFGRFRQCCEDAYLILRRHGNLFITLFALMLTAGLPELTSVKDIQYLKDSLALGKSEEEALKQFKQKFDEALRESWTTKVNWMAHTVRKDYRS

The target in series [5] is PI3-kinase p110-alpha/p85-alpha (Homo sapiens, UniProt P42336). In words: Inhibition of His-tagged recombinant human full length PI3K p110alpha/p85alpha expressed in baculovirus expression system using lipid substrate incubated for 60 mins by kinase-Glo reagent based luminescence assay. For orientation: In Kinase-Glo more light means more ATP remaining.
Chain of PI3-kinase p110-alpha/p85-alpha (P27986 whole entry, canonical isoform): as the sequence (P27986 whole entry) above
Chain of PI3-kinase p110-alpha/p85-alpha (P42336 whole entry, canonical isoform): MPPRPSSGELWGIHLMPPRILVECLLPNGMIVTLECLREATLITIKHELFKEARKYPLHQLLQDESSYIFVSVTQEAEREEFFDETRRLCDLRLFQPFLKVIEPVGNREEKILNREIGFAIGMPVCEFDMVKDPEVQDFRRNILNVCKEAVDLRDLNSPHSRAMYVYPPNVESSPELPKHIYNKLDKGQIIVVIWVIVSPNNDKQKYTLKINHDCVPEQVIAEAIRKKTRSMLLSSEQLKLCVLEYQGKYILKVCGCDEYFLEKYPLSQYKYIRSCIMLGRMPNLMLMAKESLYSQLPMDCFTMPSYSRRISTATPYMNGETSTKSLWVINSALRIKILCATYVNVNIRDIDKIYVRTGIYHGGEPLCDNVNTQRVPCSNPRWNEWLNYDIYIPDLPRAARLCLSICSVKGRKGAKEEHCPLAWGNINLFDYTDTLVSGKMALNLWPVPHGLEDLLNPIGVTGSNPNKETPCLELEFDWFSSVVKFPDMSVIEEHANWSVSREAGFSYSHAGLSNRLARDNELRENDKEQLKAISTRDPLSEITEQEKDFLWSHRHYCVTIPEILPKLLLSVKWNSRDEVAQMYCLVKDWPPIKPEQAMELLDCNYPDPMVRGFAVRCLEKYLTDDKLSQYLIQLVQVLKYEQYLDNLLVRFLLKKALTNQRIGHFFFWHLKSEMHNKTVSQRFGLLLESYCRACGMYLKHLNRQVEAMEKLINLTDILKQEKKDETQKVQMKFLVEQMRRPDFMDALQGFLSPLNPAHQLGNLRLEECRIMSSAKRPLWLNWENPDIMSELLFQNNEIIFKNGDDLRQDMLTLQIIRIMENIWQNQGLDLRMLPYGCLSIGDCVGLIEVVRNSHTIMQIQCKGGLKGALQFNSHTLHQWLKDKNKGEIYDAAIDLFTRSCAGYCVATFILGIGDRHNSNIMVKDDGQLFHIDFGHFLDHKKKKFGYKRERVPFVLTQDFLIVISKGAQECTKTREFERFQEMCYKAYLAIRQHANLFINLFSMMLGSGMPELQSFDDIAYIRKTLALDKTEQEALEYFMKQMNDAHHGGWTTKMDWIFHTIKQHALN
Series [6] concerns the target Phosphatidylinositol 4,5-bisphosphate 3-kinase catalytic subunit gamma isoform (Homo sapiens, UniProt P48736). The series is described as follows: Inhibition of His-tagged recombinant human full length PI3K p110gamma expressed in baculovirus expression system using lipid substrate incubated for 2 hrs by ADP-Glo assay.
The species named for series [7] is Homo sapiens. The series is described as follows: Selectivity ratio of IC50 for His6-tagged recombinant full length human N-terminal PI3Kbeta to IC50 for His-tagged recombinant human PI3K p110delta/p85alpha.
Series [8] is filed under the species Homo sapiens. In words: Selectivity ratio of IC50 for His-tagged recombinant human full length PI3K p110gamma to IC50 for His-tagged recombinant human PI3K p110delta/p85alpha.
Series [9] can be described thus: Half life in Sprague-Dawley rat at 2 mg/kg, iv by LC/MS/MS analysis. The class given is ADME, organism-based. The following applies: in vivo. The procedure, abridged: (§1)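 Male SD rats, three per group, dosed iv at 2 mg/kg or orally at 10 mg/kg. iv dose was a 0.4 mg/mL solution in 5% DMSO/10% Solutol/10% EtOH/75% saline. Oral dose was a 1 mg/mL suspension in 2% DMSO/98% MC (0.5%). Terminal orbital blood was taken into EDTA-2K under isoflurane at set time points. Plasma levels were measured by LC/MS/MS.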

The nature of series [10]: AUC (0 to t) in Sprague-Dawley rat at 2 mg/kg, iv by LC/MS/MS analysis. The class given is ADME, organism-based. As to conditions: in vivo. The procedure, abridged: as §1
A short description of series [11]: Volume of distribution at steady state in Sprague-Dawley rat at 2 mg/kg, iv by LC/MS/MS analysis. The class given is ADME, organism-based. The following applies: in vivo, read-out: Vdss. The essentials:
as §1

Series [12] is described as follows: Clearance in Sprague-Dawley rat at 2 mg/kg, iv by LC/MS/MS analysis. The class given is ADME, organism-based. The following applies: in vivo.
Series [13] can be described thus: Cmax in Sprague-Dawley rat at 10 mg/kg, po by LC/MS/MS analysis. The class given is ADME, organism-based. On the set-up: dose 10 mg/kg, route oral. The following applies: in vivo. The procedure, abridged:
as §1

Series [14] in a line: AUC (0 to t) in Sprague-Dawley rat at 10 mg/kg, po by LC/MS/MS analysis. The class given is ADME, organism-based. The following applies: in vivo. The procedure, abridged:
as §1

The nature of series [15]: Oral bioavailability in Sprague-Dawley rat at 10 mg/kg by LC/MS/MS analysis. The class given is ADME, organism-based. As to conditions: in vivo. The essentials:
as §1

A short description of series [16]: Half life in Sprague-Dawley rat at 10 mg/kg, po by LC/MS/MS analysis. The class given is ADME, organism-based. As to conditions: in vivo. The procedure, abridged: as §1

Chain of Phosphatidylinositol 4,5-bisphosphate 3-kinase catalytic subunit gamma isoform (P48736 whole entry, canonical isoform): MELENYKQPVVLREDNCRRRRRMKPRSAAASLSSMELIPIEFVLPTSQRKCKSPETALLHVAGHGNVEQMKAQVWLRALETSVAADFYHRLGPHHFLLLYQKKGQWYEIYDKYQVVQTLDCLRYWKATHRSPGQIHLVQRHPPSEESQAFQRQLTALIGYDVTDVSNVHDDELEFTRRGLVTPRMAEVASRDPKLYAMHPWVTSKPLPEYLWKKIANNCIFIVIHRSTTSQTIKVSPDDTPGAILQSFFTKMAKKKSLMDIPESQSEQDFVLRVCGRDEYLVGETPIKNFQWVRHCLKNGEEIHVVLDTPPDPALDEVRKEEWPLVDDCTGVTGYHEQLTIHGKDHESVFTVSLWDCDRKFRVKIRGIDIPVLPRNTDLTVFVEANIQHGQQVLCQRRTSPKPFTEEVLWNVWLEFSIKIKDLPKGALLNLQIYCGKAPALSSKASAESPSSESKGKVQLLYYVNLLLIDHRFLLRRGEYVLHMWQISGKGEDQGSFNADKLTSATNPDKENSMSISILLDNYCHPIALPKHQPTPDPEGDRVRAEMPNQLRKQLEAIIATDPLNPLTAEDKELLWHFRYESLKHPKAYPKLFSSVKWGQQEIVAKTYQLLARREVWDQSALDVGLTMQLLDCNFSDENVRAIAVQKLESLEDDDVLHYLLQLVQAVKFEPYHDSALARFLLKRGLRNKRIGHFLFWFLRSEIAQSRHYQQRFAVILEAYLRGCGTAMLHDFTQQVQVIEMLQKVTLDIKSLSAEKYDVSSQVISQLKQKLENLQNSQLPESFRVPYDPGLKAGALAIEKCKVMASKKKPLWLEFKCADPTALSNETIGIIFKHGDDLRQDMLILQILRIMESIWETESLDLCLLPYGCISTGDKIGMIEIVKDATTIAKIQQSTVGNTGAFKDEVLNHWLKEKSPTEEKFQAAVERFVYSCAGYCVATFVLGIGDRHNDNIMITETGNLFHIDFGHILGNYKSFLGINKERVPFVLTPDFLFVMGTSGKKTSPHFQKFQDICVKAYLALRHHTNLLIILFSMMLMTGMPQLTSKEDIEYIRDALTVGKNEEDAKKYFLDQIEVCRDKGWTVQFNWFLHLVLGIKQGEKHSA

Usually IC50 stands for the concentration that inhibits the measured activity by half. For orientation: GI50 means the concentration at which growth is held to half of that of the control. As for `CC(C1=Nc2ccccc2S(=O)(=O)N1c1ccccc1)n1cnc2c(N)ncnc21` (stereo not drawn), in series [1], the IC50 was 68 nM. Moreover, the GI50 in [2] amounted to 23100 nM.
For `CC(Nc1ncnc(N)c1C#N)C1=Nc2cccc(F)c2S(=O)(=O)N1c1ccccc1` (stereo not drawn), the IC50 in [1] was 35 nM. Besides, the GI50 in series [2] turned out to be 1220 nM.
The corresponding values for `CC(Nc1ncnc(N)c1C#N)C1=Nc2cccc(Cl)c2S(=O)(=O)N1c1ccccc1` (stereo not drawn) are 3.2 nM and 187 nM.
As for `C[C@H](Nc1ncnc(N)c1C#N)C1=Nc2cccc(Cl)c2S(=O)(=O)N1c1ccccc1`, the Ratio IC50 in series [3] was greater than 3110; in series [7], greater than 172; in series [8], greater than 313. In addition, the concentration for half-maximal inhibition (IC50) was 55 nM in series [4], less than 0.32 nM in series [1], 996 nM in series [5] and 100 nM in series [6]. Also, the GI50 in series [2] was 15.9 nM.
On to `CC(C1=Nc2ccccc2S(=O)(=O)N1c1cccnc1)n1cnc2c(N)ncnc21` (stereo not drawn), for which the IC50 in [1] came out at 623 nM.
Same read-out and setting: with `CCC(Nc1ncnc2[nH]cnc12)C1=Nc2ccccc2S(=O)(=O)N1c1ccc(OC(F)(F)F)cc1` (stereo not drawn) the figure was greater than 3000 nM.
Regarding `CCC(Nc1ncnc(N)c1C#N)C1=Nc2cccc(F)c2S(=O)(=O)N1c1ccccc1` (stereo not drawn), the IC50 in series [1] turned out to be 141 nM. In [2], this compound yielded a GI50 of 10500 nM.
For `C[C@@H](Nc1ncnc(N)c1C#N)C1=Nc2cccc(Cl)c2S(=O)(=O)N1c1ccccc1`, the Ratio IC50 is greater than 714 in [3], 24 in [7] and 16 in [8]. Moreover, the half-maximal inhibitory concentration (IC50) is 169 nM in series [4], 7 nM in series [1], greater than 5000 nM in series [5] and 112 nM in [6]. In series [2], this compound yielded a 50% growth inhibitory concentration (GI50) of 70.3 nM.
`CC(Nc1nc(Cl)nc2[nH]cnc12)C1=Nc2ccccc2S(=O)(=O)N1c1ccccc1` (stereo not drawn): the IC50 in [1] worked out at 1200 nM.
In the case of `CC(Nc1nc(F)nc2[nH]cnc12)C1=Nc2ccccc2S(=O)(=O)N1c1ccccc1` (stereo not drawn), in series [1], the half-maximal inhibitory concentration (IC50) was 92 nM. For the same compound, the concentration for 50% growth inhibition (GI50) in series [2] stood at 4690 nM.
On to `CC(Nc1ncnc2[nH]cnc12)C1=Nc2ccccc2S(=O)(=O)N1c1ccccc1` (stereo not drawn), for which the IC50 in series [1] is 344 nM.
On to `CC(=O)O[C@H]1C(=O)[C@@]2(C)[C@H]([C@H](OC(=O)c3ccccc3)[C@]3(O)C[C@H](OC(=O)[C@H](O)[C@@H](NC(=O)c4ccccc4)c4ccccc4)C(C)=C1C3(C)C)[C@]1(OC(C)=O)CO[C@@H]1C[C@@H]2O` [PACLITAXEL], for which, in [2], the GI50 was determined as 1.9 nM.
On to `CC(Nc1ncnc2[nH]cnc12)C1=Nc2ccccc2S(=O)(=O)N1c1ccc(F)cc1` (stereo not drawn), for which the IC50 in series [1] amounted to 2000 nM.
Same read-out and setting: with `CC(C1=Nc2ccccc2S(=O)(=O)N1c1ccc(F)cc1)n1cnc2c(N)ncnc21` (stereo not drawn) the figure was 628 nM.
As to `CC(Nc1ncnc(N)c1C#N)C1=Nc2ccccc2S(=O)(=O)N1c1ccccc1` (stereo not drawn), the concentration for half-maximal inhibition (IC50) in series [1] came to 15 nM. For the same compound, in series [2], the concentration for 50% growth inhibition (GI50) amounted to 3500 nM.
With `CCC(C1=Nc2ccccc2S(=O)(=O)N1c1ccc(F)cc1)n1cnc2c(N)ncnc21` (stereo not drawn), the 50% inhibitory concentration (IC50) in [1] is greater than 3000 nM.
Still for that read-out and setting: with `CC(Nc1ncnc2[nH]cnc12)C1=Nc2ccccc2S(=O)(=O)N1c1cccc(C(F)(F)F)c1` (stereo not drawn) the figure was greater than 3000 nM.
As for `CC(Nc1ncnc2[nH]cnc12)C1=Nc2cccc(Cl)c2S(=O)(=O)N1c1ccccc1` (stereo not drawn), the half-maximal inhibitory concentration (IC50) in series [1] stood at 9.8 nM. In addition, in series [2], the GI50 was 770 nM.
In the case of `CC(C1=Nc2cccc(F)c2S(=O)(=O)N1c1ccccc1)n1cnc2c(N)ncnc21` (stereo not drawn), in [1], the IC50 worked out at 54 nM. The same compound showed a 50% growth inhibitory concentration (GI50) in series [2] of 7200 nM.
Turning to `CCC(C1=Nc2ccccc2S(=O)(=O)N1c1ccc(OC(F)(F)F)cc1)n1cnc2c(N)ncnc21` (stereo not drawn), the 50% inhibitory concentration (IC50) in series [1] is greater than 3000 nM.
On the same count and under the same terms, next, `CC(Nc1ncnc2[nH]cnc12)C1=Nc2ccccc2S(=O)(=O)N1c1cccnc1` (stereo not drawn): 921 nM.
For orientation: half-life means the time in which the quantity being followed falls by half. One may read the AUC(0-t) as the area under the concentration-time curve up to a stated or last time point. A low value points to low exposure. By clearance is commonly meant a measure of how efficiently the substance is removed, as volume per time. Lower therefore signals a low capacity for elimination. One may read the Cmax as the peak of the concentration-time curve. Broadly, the bioavailability is dose-corrected exposure relative to a reference, in per cent. Lower therefore signals poor availability. For `C[C@H](Nc1ncnc2[nH]cnc12)C1=Nc2cccc(Cl)c2S(=O)(=O)N1c1ccccc1`, the Ratio IC50 is 791 in series [3], 167 in series [7] and 34 in series [8]. Moreover, the half-maximal inhibitory concentration (IC50) in [4] is 766 nM; in series [1] it was 4.6 nM; in series [5] it was 3640 nM; in [6], 156 nM. For the same compound, in series [2], the concentration for 50% growth inhibition (GI50) came out at 33.2 nM. In addition, the values for the half-life in [9] and in series [16] were 31.1 min and 72 min, respectively. For the same compound, the AUC(0-t) in [10] worked out at 1400 ng·h/mL; in series [14] it was 2010 ng·h/mL. The Vd in series [11] is 0.853 L/kg. In series [12], this compound gave a clearance of 25.8 mL/min/kg. In [13], this compound registered a Cmax of 643 ng/mL. In series [15], this compound displayed a bioavailability of 29.2%.
For the compound `CCC(Nc1ncnc2[nH]cnc12)C1=Nc2cccc(F)c2S(=O)(=O)N1c1ccccc1` (stereo not drawn), in series [1], the half-inhibitory concentration (IC50) was greater than 3000 nM.
For the compound `CCC(Nc1ncnc2[nH]cnc12)C1=Nc2cccc(Cl)c2S(=O)(=O)N1c1ccccc1` (stereo not drawn), the 50% inhibitory concentration (IC50) in series [1] worked out at 81 nM. Also, growth in [2] was halved (GI50) at 2190 nM.
In [2], `CC[C@H](Nc1ncnc2[nH]cnc12)c1nc2cccc(F)c2c(=O)n1-c1ccccc1` [IDELALISIB] showed a GI50 of 124 nM. Also, the results for the half-life in [9] and in [16] were 31.1 min and 61.8 min, respectively. The area under the curve AUC(0-t) in [10] stood at 1400 ng·h/mL; in series [14], 3190 ng·h/mL. Moreover, in [11], the Vd worked out at 0.884 L/kg. In series [13], this compound came in with a Cmax of 2320 ng/mL. In addition, the bioavailability in series [15] is 45.8%.
`CCC(Nc1ncnc2[nH]cnc12)C1=Nc2ccccc2S(=O)(=O)N1c1cccc(C(F)(F)F)c1` (stereo not drawn): the IC50 in [1] was greater than 3000 nM.
Take `CCC(Nc1ncnc2[nH]cnc12)C1=Nc2ccccc2S(=O)(=O)N1c1ccc(OC)c(OC)c1` (stereo not drawn): the half-inhibitory concentration (IC50) in series [1] was greater than 3000 nM.
As to `CCC(Nc1ncnc(N)c1C#N)C1=Nc2cccc(Cl)c2S(=O)(=O)N1c1ccccc1` (stereo not drawn), the IC50 in series [1] was 12 nM. For the same compound, in [2], the GI50 is 1680 nM.
In the case of `CCC(Nc1nc(F)nc2[nH]cnc12)C1=Nc2cccc(F)c2S(=O)(=O)N1c1ccccc1` (stereo not drawn), in [1], the concentration for half-maximal inhibition (IC50) is 383 nM.
As for `C[C@@H](Nc1ncnc2[nH]cnc12)C1=Nc2cccc(Cl)c2S(=O)(=O)N1c1ccccc1`, the Ratio IC50 in series [3] is greater than 81; in series [7] it was 64; in series [8] it was 31. The IC50 in [4] is 3990 nM; in series [1] it was 62 nM; in series [5], greater than 5000 nM; in series [6], 1910 nM. This compound registered a 50% growth inhibitory concentration (GI50) in series [2] of 190 nM.
